Assay [1] deals with T1, N-acylethanolamine-hydrolyzing acid amidase (Homo sapiens) (UniProt Q02083).
T1 sequence (whole entry): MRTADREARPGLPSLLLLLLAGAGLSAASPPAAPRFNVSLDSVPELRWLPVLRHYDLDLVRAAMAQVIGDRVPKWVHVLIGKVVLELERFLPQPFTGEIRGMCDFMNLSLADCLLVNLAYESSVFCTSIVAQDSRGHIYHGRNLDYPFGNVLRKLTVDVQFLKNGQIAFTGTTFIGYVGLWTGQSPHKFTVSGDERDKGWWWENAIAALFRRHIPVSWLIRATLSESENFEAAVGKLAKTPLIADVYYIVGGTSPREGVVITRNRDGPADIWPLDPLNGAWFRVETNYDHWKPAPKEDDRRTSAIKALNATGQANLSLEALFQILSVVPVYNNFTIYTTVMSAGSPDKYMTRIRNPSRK
The assay is described as follows: Inhibition of NAAA in human RT112 cells assessed as increase in N-stearoylethanolamide level at 40 uM after 24 hrs by HPLC-MS/MS analysis. The settings on record: RT-112. In kind it is cell-based. In a few lines:
(§1)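 RT112 cells were treated with 40 µM inhibitor for 24 h. Cells and supernatant were pooled (1 ml) and spiked with d4-SEA and d4-LNEA internal standards. Protein was precipitated with cold acetone, and the supernatant was purified by SPE and stored at −80 °C. NAEs were quantified by LC-TripleTOF MS and reported in ng/ml as mean ± SD.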

Assay [2] addresses T1, N-acylethanolamine-hydrolyzing acid amidase (Homo sapiens). Nature of the assay: Reversible inhibition of recombinant human NAAA at 50 to 100 uM preincubated for 20 mins followed by 20-fold dilution and PAMCA substrate addition by fluorescence HTS method. In a few lines: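 Reversibility test: human recombinant NAAA was incubated with inhibitor at 50 or 100 µM final for 20 min. The mixture was diluted twenty-fold and fresh inhibitor added (2.5–50 µM for the 50 µM series, 5–100 for the 100 µM series). The reaction was started with PAMCA and fluorescence was read. Activity was compared between the paired conditions.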

Assay [3] in a line: Antiproliferative activity against human RT112 cells after 72 hrs by MTT assay. The settings on record: RT-112, 72 h. It counts as functional, cell-based. In outline: (§2)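 Human bladder cancer cells were kept in RPMI 1640 with 10% FBS and penicillin/streptomycin at 37 °C, 5% CO₂. They were seeded at 5 × 10³ cells/well and exposed to serial log dilutions from 100 to 0.1 µM for 72 h, with DMSO for controls. Read-out was MTT, with formazan dissolved in DMSO and read at 570 nm. IC50 was the concentration inhibiting 50% relative to untreated controls. Three or more experiments in triplicate; mean ± SD.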

The target of assay [4] is T1, N-acylethanolamine-hydrolyzing acid amidase (Homo sapiens). The assay is described as follows: Inhibition of recombinant human NAAA at 5 to 100 uM using PAMCA as substrate preincubated for 30 mins followed by substrate addition measured every 3 mins for 5 hrs by fluorescence HTS method. In outline: (§3)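 Human recombinant NAAA (25 ng, purity >95%) was used in 100 mM sodium acetate buffer and preincubated with inhibitor in DMSO for 30 min at room temperature. PAMCA was then added to a final 10 µM. Released 7-amino-4-methylcoumarin fluorescence was read at 460 nm every 3 min. […] Linearity was checked at 5–100 µM over 5 h.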

For another assay, the system named is RT-112. The assay is described as follows: (§4) Anti-migratory activity against human RT112 cells at 40 nM after 24 hrs by wound healing assay relative to control. In kind it is functional. In outline:
(§5)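 RT112 cells seeded at 5 × 10⁵ cells/well to give a sub-confluent monolayer, then scratched (~1 mm wide). Debris was removed and medium replaced with medium containing inhibitor at 40 nM, with DMSO only for controls. Phase-contrast images were taken at 0 and 24 h. Wound closure was calculated as the initial wound area minus the cell-free area remaining at 24 h. Three or more experiments in triplicate; mean ± SD; Student's t-test.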

The target of assay [5] is T1, N-acylethanolamine-hydrolyzing acid amidase (Homo sapiens). Nature of the assay: Inhibition of NAAA in human RT112 cells assessed as increase in N-palmitoylethanolamide level at 40 uM after 24 hrs by HPLC-MS/MS analysis. In kind it is cell-based. The settings on record: RT-112. In a few lines: as §1
The nature of assay [6]: Antiproliferative activity against human 5637 cells after 72 hrs by MTT assay. It counts as functional, cell-based. The settings on record: Homo sapiens, 5637, 72 h. In a few lines: as §2
Assay [7] has as its target T1, N-acylethanolamine-hydrolyzing acid amidase (Homo sapiens). Nature of the assay: Competitive inhibition of recombinant human NAAA at 100 uM in presence of varying levels of PAMCA as substrate preincubated for 30 mins followed by substrate addition measured every 3 mins for 2.5 hrs by Lineweaver-Burk plot analysis. In a few lines:
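Human recombinant NAAA was used with PAMCA as substrate at varying concentrations, using the fluorescence assay in acetate buffer. Vmax and KM were derived from Michaelis–Menten fits, and inhibition mode was assigned from Lineweaver–Burk plots of 1/V against 1/[PAMCA].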

The target is the same in assay [8]. Nature of the assay: Inhibition of NAAA in human RT112 cells assessed as increase in N-oleoylethanolamide level at 40 uM after 24 hrs by HPLC-MS/MS analysis. It counts as cell-based. To be noted: RT-112. In a few lines:
as §1

In assay [9] the target is T2, N-acylethanolamine-hydrolyzing acid amidase (Homo sapiens, UniProt Q02083).
T2 sequence (Q02083 whole entry): T1 sequence (whole entry)
Nature of the assay: (§6) Inhibition of recombinant human NAAA using PAMCA as substrate preincubated for 30 mins followed by substrate addition measured every 3 mins for 2.5 hrs by fluorescence HTS method. In outline: as §3

In assay [10] the target is T1, N-acylethanolamine-hydrolyzing acid amidase (Homo sapiens). The assay is described as §6. In a few lines: as §3
Assay [11] is described as follows: Antiproliferative activity against human RT4 cells after 72 hrs by MTT assay. It counts as functional, cell-based. The settings on record: RT-4, 72 h. In outline:
as §2

The nature of assay [12]: as §4. In kind it is functional, RT-112. In outline: as §5
The next assay has as its system HT-1376. Nature of the assay: Antiproliferative activity against human HT-1376 cells after 72 hrs by MTT assay. It counts as functional, cell-based. To be noted: HT-1376, 72 h. In outline: as §2

Active and inactive are the calls of the source. No cut-off for these calls is given here.

In the case of `CCCCCCCCCCCCCCCNC(=O)CCO`, the inhibition result in assay [1], in assay [2], in assay [4], in [5], in assay [7] and in [8] was “Active” each time. Further, the 50% inhibitory concentration (IC50) in assay [3] is 58.3 µM; in [6], 40 µM; in assay [9], 34 µM. The result in the assay on RT-112 was Active.

`CCCCCCCCCCCCCCCNC(=O)c1ccc2ccccc2c1`: in [9], the IC50 was more than 100 µM.

As to `CCCCCCCCCCCCCCCCNC(=O)c1ccccc1`, the inhibition result in assay [4] is “Active”. Further, the IC50 in [6] and in [9] was 45 µM throughout.

Take `CCCCCCCCCCCCCCCCNC(=O)c1ccncc1`: the IC50 in assay [3] amounted to 76.2 µM; in [6], 51.2 µM; in assay [9], 98 µM; in assay [11] it was 41.7 µM. Besides, the inhibition result in [10] is “Dose-dependent effect”.

For the compound `CCCCCCCCCCCCCCCCNC(=O)c1ccccc1O`, the inhibition entry in assay [1], in assay [5], in [7] and in assay [8] was “Active” in each case. The IC50 in [3] was determined as 5.75 µM; with HT-1376, 10.2 µM; in assay [6], 11.2 µM; in assay [9], 11 µM; in assay [11], 63.3 µM. Besides, the Activity in [12] is listed as 50%. Besides, the inhibition result in assay [10] is “Dose-dependent effect”.

In the case of `CCCCCCCCCCCCCCCCNC(=O)[C@@H](O)c1ccccc1`, the IC50 in assay [3] is 25 µM; in assay [6] it was 18.8 µM; in [9], 78 µM; in assay [11] it was more than 100 µM. Also, in assay [10], the inhibition result was “Dose-dependent effect”.

As to `CCCCCCCCCCCCCCCCNC(=O)c1cc(O)ccc1O`, the inhibition result in assay [1], in assay [5], in assay [7] and in assay [8] was “Active” in each case. For the same compound, the IC50 in assay [3] stood at 7 µM; with HT-1376 it was 9.5 µM; in assay [6], 7.25 µM; in [9], 38 µM. In assay [12], this compound registered an Activity of 80%. The inhibition result in [10] is “Dose-dependent effect”.

For `CCCCCCCCCCCCCCCCNC(=O)[C@H](O)c1ccccc1`, the inhibition entry in assay [2] and in assay [7] was “Active” throughout. For the same compound, the IC50 stood at 28.3 µM in [3], 25 µM in [6], 20 µM in [9] and 3.5 µM in assay [11]. For the same compound, the inhibition result in assay [10] is “Dose-dependent effect”.

Source of the values: ChEMBL document CHEMBL3875220, “Development of new inhibitors for N-acylethanolamine-hydrolyzing acid amidase as promising tool against bladder cancer” (Bioorg Med Chem, 2017).
